Assay outcomes from PubChem.
Rev-erbA mod = modulators of Rev-erb alpha DNA binding, primary screen, biochemical, FITC-DNA, fluorescence polarization, uHTS. Nuclear receptor subfamily 1 group D member 1 (Homo sapiens), P20393. Rev-erbα–FITC-DNA binding, 90 min. activity, % at 10 µM. hit rate 0.79% among 370,000;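 active = activity above about 14%, limit read from the data; passing the limit was not always enough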;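 also: 0% = DMSO wells with 35 nM protein and 100% = DMSO wells with 750 nM protein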
Target sequence (P20393 whole entry, looked up): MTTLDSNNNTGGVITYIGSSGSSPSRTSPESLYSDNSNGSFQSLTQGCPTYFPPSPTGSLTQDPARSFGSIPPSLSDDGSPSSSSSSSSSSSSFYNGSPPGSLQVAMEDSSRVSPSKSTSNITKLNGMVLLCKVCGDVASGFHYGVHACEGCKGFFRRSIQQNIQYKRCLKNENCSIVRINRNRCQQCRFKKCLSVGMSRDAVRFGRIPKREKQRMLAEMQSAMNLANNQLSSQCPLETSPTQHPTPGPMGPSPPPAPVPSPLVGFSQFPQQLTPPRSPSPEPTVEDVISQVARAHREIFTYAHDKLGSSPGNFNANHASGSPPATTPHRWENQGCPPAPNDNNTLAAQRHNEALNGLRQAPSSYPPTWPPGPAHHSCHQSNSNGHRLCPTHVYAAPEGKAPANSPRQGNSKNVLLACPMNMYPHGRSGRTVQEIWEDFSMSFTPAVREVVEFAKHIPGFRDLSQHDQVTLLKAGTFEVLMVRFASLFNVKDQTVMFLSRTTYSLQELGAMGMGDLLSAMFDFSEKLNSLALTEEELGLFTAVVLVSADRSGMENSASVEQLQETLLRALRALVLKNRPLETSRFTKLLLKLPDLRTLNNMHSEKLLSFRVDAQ
PG9 binder = binders of HIV-1 gp120 antibody PG9, primary screen, biochemical, TR-FRET; TR-FRET gp120-PG9 antibody binding; inhibition, % at 6.7 µM; hit rate 0.43% among 360,000; in the data active = inhibition above about 8.5%
NR2E3 ag-1 = NR2E3 agonists in two-hybrid cells, primary screen, cell-based, luminescence, CHO-S, Gal4-NCOR/VP16-NR2E3. hit rate 0.35% among 360,000. Photoreceptor-specific nuclear receptor (Homo sapiens), Q9Y5X4. inhibition of corepressor binding, % at 3.98 µM. luciferase;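 active = inhibition above the mean of all tested compounds plus 3 SD, cut at about 70% in these data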;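 also: 0% = DMSO with NR2E3 transfected cells and 100% = cells lacking NR2E3 construct; higher means lower luciferase signal from less NR2E3 corepressor binding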
MC4R ag barr = MC4R agonists recruiting beta-arrestin, primary screen, cell-based, luminescence, agonist arm of biased-ligand search | Melanocortin receptor 4 (Homo sapiens), P32245 | U2OS MC4R beta-arrestin complementation; percent of melanotan II response, DMSO zero | activation, % at 8.9 µM | hit rate 0.98% among 360,000;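 active = activation above a per-plate cutoff, the mean activation of sample wells on that plate plus 3 SD, cut at about 8% in these data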
NR2E3 ag-2 = inhibitors of NR2E3-RetCOR corepressor binding, primary screen, NR2E3 agonist project, biochemical, TR-FRET, GST-NR2E3, biotin-RetCOR | hit rate 0.12% among 320,000 | Photoreceptor-specific nuclear receptor (Homo sapiens), Q9Y5X4 | inhibition of corepressor binding, % at 4.78 µM | 1536-well;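 active = percent inhibition above the cutoff of mean plus 3 SD of all tested compounds, set per screening campaign, cut at about 20% in these data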;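 also: 0% = DMSO wells and 100% = biotin wells as full block of FRET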
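Test system: GST-NR2E3 and biotin-RetCOR proteins | Quantity: 1.35 nM GST-tagged NR2E3 final | Medium: Tris pH 7.5 | Also added: 7 nM biotin-RetCOR | Dosing: Compound at 4.8 µM, single dose | Timing: 5 h at 4 °C | Detection: Time-resolved FRET | Read-out basis: Percent inhibition | Benchmarks: Biotin wells as high control, 0.6% DMSO wells as low control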
MC4R antag cAMP = MC4R antagonists of cAMP signaling, primary screen, cell-based, TR-FRET, antagonist arm of biased-ligand search; MC4R-expressing cells, MTII-stimulated cAMP, LANCE TR-FRET; hit rate 0.48% among 360,000; AID 540295, 2011; inhibition, % at 6.5 µM;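 active = inhibition above its plate's cutoff, the mean of tested wells on that plate plus 3 SD, cut at about 29% in these data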;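 also: 0% = Melanotan II alone and 100% = Melanotan II plus saturating MCL0020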
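System: U2OS-MC4R stable cell line; Technique: Eu-cAMP/anti-cAMP TR-FRET, emission 671 nm; Repeats: single well per compound; Also added: Melanotan II; Dosing: one concentration, 6.5 µM nominal; Schedule: 30-min compound, 1-h challenge, 1-h detection, room temperature.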
U2OS cAMP counter = nonselective cAMP signaling inhibitors, parental cells, counter-screen for MC4R biased antagonist project, cell-based, TR-FRET, U2OS, forskolin, triplicate; shares compounds with MC4R antag cAMP; LANCE TR-FRET; inhibition, % at 6.5 µM; hit rate 26% among 1,600;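 active = mean inhibition over triplicates above the low-control well mean plus 3 SD, set per campaign, cut at about 13% in these data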;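 also: signal is single emission at 671 nm which falls as cellular cAMP rises; 0% = forskolin-stimulated wells and 100% = buffer without forskolin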
MC4R cAMP antag = MC4R cAMP antagonists, retest, confirmation, cell-based, TR-FRET; inhibition, % at 6.5 µM; AID 602195, 2012; hit rate 27% among 1,600; shares compounds with MC4R antag cAMP; MC4R-expressing cells, MTII-stimulated cAMP; in the data active = inhibition above about 29%;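 also: 0% = agonist stimulated wells alone and 100% = agonist stimulated wells plus saturating reference antagonist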
* = called active by the depositor. Rows were chosen to be rich in hits. Some 2.7% of all compounds tested hit in one or more screens of this group.

For CC(C)OC(=O)CSc1nnc(Cc2ccccc2)n1C the results were Rev-erbA mod -0.2, PG9 binder 0.2, NR2E3 ag-1 7.6, MC4R ag barr -0.6, NR2E3 ag-2 3.6 and MC4R antag cAMP -0.4.
COc1ccccc1-c1coc2cc(O)cc(O)c2c1=O was read as Rev-erbA mod 5.9, PG9 binder -0.5, NR2E3 ag-1 -39.8, MC4R ag barr -1.0, NR2E3 ag-2 2.0 and MC4R antag cAMP -9.7.
For Cc1ccc(S(=O)(=O)N2CCSC2C(=O)O)cc1 (centres undefined) the results were Rev-erbA mod -10.4, PG9 binder 2.1, NR2E3 ag-1 12.7, MC4R ag barr -1.8, NR2E3 ag-2 -0.2 and MC4R antag cAMP -0.1.
`CCOCCCNC(=O)c1ccc2c(=O)n(Cc3ccc4c(c3)OCO4)c(=S)[nH]c2c1` gave Rev-erbA mod 2.6, PG9 binder -1.5, NR2E3 ag-1 -10.0, MC4R ag barr -2.4, NR2E3 ag-2 2.0 and MC4R antag cAMP 18.6.
`S=C(NC1CC1)NC1CCCc2ccccc21` (centres undefined) gave Rev-erbA mod -1.3, PG9 binder -0.9, NR2E3 ag-1 23.4, MC4R ag barr 3.2, NR2E3 ag-2 -1.7, MC4R antag cAMP 28.5*, U2OS cAMP counter 5.5 and MC4R cAMP antag 3.7.
c1ccc(-c2nnc(-c3ccccc3)o2)cc1 was read as Rev-erbA mod -0.1, PG9 binder -0.3, NR2E3 ag-1 -156.3, MC4R ag barr -1.3, NR2E3 ag-2 -2.0 and MC4R antag cAMP -0.5.
Cc1cccc(OCC(=O)NCc2ccccc2)c1 was read as Rev-erbA mod 3.9, PG9 binder 0.2, NR2E3 ag-1 -18.6, MC4R ag barr 0.2, NR2E3 ag-2 -0.5 and MC4R antag cAMP 5.1.
CCC(Sc1nc2n[nH]c(C)c2c(=N)n1-c1ccc(C)c(Cl)c1)C(=O)N1CCOCC1 (centres undefined) was read as NR2E3 ag-1 -23.0, MC4R ag barr 0.0, NR2E3 ag-2 0.0, MC4R antag cAMP 29.4*, U2OS cAMP counter 6.5 and MC4R cAMP antag 34.6*.
O=C(Nc1cccc(S(=O)(=O)NC2=NCCC2)c1)c1cn(-c2ccccc2)nc1-c1ccc(F)cc1 was read as Rev-erbA mod -0.5, PG9 binder 1.0, NR2E3 ag-1 2.1, MC4R ag barr -3.2, MC4R antag cAMP 29.4*, U2OS cAMP counter 3.7 and MC4R cAMP antag 11.4.
`COc1ccc(-c2cc3nc(C)cc(C)n3n2)cc1` gave Rev-erbA mod -13.8, PG9 binder -0.4, NR2E3 ag-1 -150.6, MC4R ag barr -0.7, NR2E3 ag-2 5.0 and MC4R antag cAMP -0.1.
Cc1ccc(-c2nn(-c3ccccc3)cc2C(=O)Nc2ccc(C(=O)O)cc2)cc1 was read as Rev-erbA mod -3.5, PG9 binder 0.9, NR2E3 ag-1 -42.2, MC4R ag barr 0.5, NR2E3 ag-2 -1.9, MC4R antag cAMP 33.1*, U2OS cAMP counter 1.8 and MC4R cAMP antag -5.2.
Screening COc1ccc(/C=N/NC(=O)c2cc(OC)c(OC)c(OC)c2)cc1CN1CCc2cc(OC)c(OC)cc2C1C (centres undefined) returned Rev-erbA mod -1.7, PG9 binder -2.1, NR2E3 ag-1 2.9, MC4R ag barr -0.1, NR2E3 ag-2 7.4 and MC4R antag cAMP 9.0.
For CCOc1cc(N2CCOCC2)c(OCC)cc1NC(=O)COC(=O)COc1ccc(C#N)cc1 the results were Rev-erbA mod 1.3, PG9 binder -4.4, NR2E3 ag-1 -28.0, MC4R ag barr -1.6, NR2E3 ag-2 1.9, MC4R antag cAMP 30.9*, U2OS cAMP counter 10.4 and MC4R cAMP antag 14.7.
Screening Clc1ccc(-c2nnc(-c3ccco3)nc2N2CCCCC2)cc1 returned Rev-erbA mod -1.1, PG9 binder -1.7, NR2E3 ag-1 -23.4, MC4R ag barr -0.5, NR2E3 ag-2 -0.1, MC4R antag cAMP 29.4*, U2OS cAMP counter 0.0 and MC4R cAMP antag 6.1.
Screening COc1cccc(-c2cc(NC=O)c3ncc(-c4ccc(OC)c(OC)c4)n3c2)c1 returned Rev-erbA mod 5.8, PG9 binder -0.7, NR2E3 ag-1 0.3, MC4R ag barr 3.6 and MC4R antag cAMP -29.2.
`Brc1ccc(-c2nnc3sc(CN4CCc5ccccc5C4)cn23)cc1` gave Rev-erbA mod -3.1, PG9 binder 0.3, NR2E3 ag-1 -25.0, MC4R ag barr -1.8 and MC4R antag cAMP 2.8.
For C=CCOc1ccc(/C=C/C(=O)OCC(=O)NCCc2ccccc2)cc1 the results were Rev-erbA mod -6.9, PG9 binder 1.5, NR2E3 ag-1 -2.2, MC4R ag barr -0.2, NR2E3 ag-2 0.7 and MC4R antag cAMP 1.4.
`CCCN(CC(=O)Nc1ccccc1OC)C(=O)c1ccc(COc2ccccc2)o1` gave Rev-erbA mod -1.4, PG9 binder 0.6, NR2E3 ag-1 10.2, MC4R ag barr 2.1, NR2E3 ag-2 -1.3 and MC4R antag cAMP -3.9.
CCCCn1c(N)c(N(CCC(C)C)C(=O)CCCc2nc3ccccc3s2)c(=O)[nH]c1=O was read as Rev-erbA mod -5.6, PG9 binder 0.8, NR2E3 ag-1 -6.1, MC4R ag barr -1.9, NR2E3 ag-2 2.3, MC4R antag cAMP 29.9*, U2OS cAMP counter 4.5 and MC4R cAMP antag 15.4.
Cc1nn(CC(=O)NNC(=O)c2ccccc2F)c([N+](=O)[O-])c1Br was read as Rev-erbA mod -1.3, PG9 binder -2.1, NR2E3 ag-1 10.4, MC4R ag barr 3.3, NR2E3 ag-2 -0.5, MC4R antag cAMP 37.2*, U2OS cAMP counter 1.5 and MC4R cAMP antag -12.2.
Cc1sc2nc(CN3CCOCC3)nc(Cl)c2c1C was read as Rev-erbA mod 0.3, PG9 binder -3.2, NR2E3 ag-1 -6.8, MC4R ag barr -2.5, NR2E3 ag-2 1.8, MC4R antag cAMP 31.9*, U2OS cAMP counter 11.2 and MC4R cAMP antag 27.7.
